Results on twelve compounds are retold here after ChEMBL document CHEMBL1148421, “Novel 3,5-diaryl pyrazolines and pyrazole as low-density lipoprotein (LDL) oxidation inhibitor” (Bioorg Med Chem Lett, 2004).

Holding throughout (format): functional
Test [1] in a line: In vitro ability to protect human LDL against Cu2+-induced peroxidation. (concentration inhibiting 50% of the Cu2+ induced lipid peroxidation). Put shortly: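 Human LDL (120 µg/mL) oxidized with 10 µM CuSO4 as initiator for 4 h in the presence of compound. Lipid peroxidation read out as TBARS. IC50 is the concentration inhibiting TBARS formation by 50%.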
For test [2], the species on record is Homo sapiens. Description: Antioxidant effect on the Cu2+-mediated oxidation and apoB-100 fragmentation in LDL after incubation with 20 uM of compound. The gist of the method: (§1)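 LDL (240 µg/mL in PBS) incubated 12 h at 37 °C with 5 µM CuSO4, with or without compound. About 2.0 µg LDL protein run on 4% SDS-PAGE and stained with Coomassie Brilliant Blue R250. ApoB-100 band quantified by densitometry as peak area (absorbance units per mm). Also reported as percent remaining apoB-100 relative to intact apoB-100 of native LDL incubated without CuSO4.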

The species entered for test [3] is Homo sapiens. The test is described as follows: Antioxidant effect on the Cu2+-mediated oxidation and apoB-100 fragmentation in LDL after incubation with 5 uM of compound. Put shortly: as §1
The species entered for test [4] is Homo sapiens. Description: Antioxidant effect on the Cu2+-mediated oxidation and apoB-100 fragmentation in LDL after incubation with 10 uM of compound. Put shortly: as §1
The species entered for test [5] is Homo sapiens. The test is described as follows: Antioxidant effect on the Cu2+-mediated oxidation andapoB-100 fragmentation in LDL after incubation with 5 uM of compound. The gist of the method: as §1
For test [6], the species on record is Homo sapiens. Description: Antioxidant effect on the Cu2+-mediated oxidation andapoB-100 fragmentation in LDL after incubation with 10 uM of compound. The gist of the method: as §1
The species named for test [7] is Homo sapiens. Description: Antioxidant effect on the Cu2+-mediated oxidation andapoB-100 fragmentation in LDL after incubation with 20 uM of compound. Put shortly: as §1

Structures are written as SMILES. pIC50: −log10 of the molar value.

One may read the pIC50 as the negative decadic logarithm of the IC50, by convention in mol/L. Low values mean a high IC50, high ones a low IC50.

The compound `Cc1cc(C2CC(c3cc(C(C)(C)C)c(O)c(C(C)(C)C)c3)=NN2)c(C)c(C)c1O` (stereo not drawn) gave a pIC50 in test [1] of 6.22.

The compound `CC(C)(C)c1cc(C2=NNC(c3cc(-c4ccccc4)c(O)c(-c4ccccc4)c3)C2)cc(C(C)(C)C)c1O` (stereo not drawn) gave a pIC50 in test [1] of 6.22.

On to `CC(C)(Sc1cc(C(C)(C)C)c(O)c(C(C)(C)C)c1)Sc1cc(C(C)(C)C)c(O)c(C(C)(C)C)c1` [PROBUCOL], for which the Area in test [2] was 9.22 AU mm-1; in test [3] it was 0 AU mm-1; in test [4], 4.73 AU mm-1. The pIC50 in test [1] was 6.22.

On to `COc1cc(C2CC(c3cc(C(C)(C)C)c(O)c(C(C)(C)C)c3)=NN2)ccc1O` (stereo not drawn), for which, in test [1], the pIC50 is 6.70.

For the compound `CC(C)(C)c1cc(-c2cc(-c3cc(C(C)(C)C)c(O)c(C(C)(C)C)c3)[nH]n2)cc(C(C)(C)C)c1O`, the pIC50 in test [1] is 6.15.

Regarding `CC(C)(C)c1cc(C2=NNC(c3ccc(O)c([N+](=O)[O-])c3)C2)cc(C(C)(C)C)c1O` (stereo not drawn), the pIC50 in test [1] was 6.52.

In test [1], `CC(C)(C)c1cc(C2=NNC(c3ccc(O)cc3)C2)cc(C(C)(C)C)c1O` (stereo not drawn) had a pIC50 of 6.70.

Regarding `CC(C)(C)c1cc(C2=NNC(c3cc(C(C)(C)C)c(O)c(C(C)(C)C)c3)C2)cc(C(C)(C)C)c1O` (stereo not drawn), the Area in test [5] was found to be 5.63 AU mm-1; in test [6], 9.26 AU mm-1; in test [7], 9.97 AU mm-1. Besides, the pIC50 in test [1] is 7.00.

With `CC(C)(C)c1cc(C2=NNC(c3ccc(O)c(O)c3)C2)cc(C(C)(C)C)c1O` (stereo not drawn), the pIC50 in test [1] was 6.52.

Turning to `CC(C)(C)c1cc(C2=NNC(c3cc(F)c(O)c(F)c3)C2)cc(C(C)(C)C)c1O` (stereo not drawn), the pIC50 in test [1] is 6.70.

`CC(C)c1cc(C2CC(c3cc(C(C)(C)C)c(O)c(C(C)(C)C)c3)=NN2)cc(C(C)C)c1O` (stereo not drawn) showed a pIC50 in test [1] of 6.15.

Compound `Cc1cc(C2CC(c3cc(C(C)(C)C)c(O)c(C(C)(C)C)c3)=NN2)cc(C)c1O` (stereo not drawn) had a pIC50 in test [1] of 6.70.
